Assay results published in ChEMBL document CHEMBL4028903 (J Med Chem, 2017).
≈ marks a conversion by molar mass, not a printed value. Calls of active or inactive are those of the source. The rule behind the calls is not given here.

Key:
[1] = Extraction ratio in human liver microsomes; type: ADME, microsome; conditions: read-out: ERH
[2] = Solubility of the compound in fasted state simulated intestinal fluid at pH 6.8; type: physicochemical
[3] = Oral bioavailability in rat at 10 mg/kg administered via gavage by LC-MS/MS analysis; type: ADME, organism-based; conditions: in vivo
Method in brief: (§1)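 Rats were dosed IV as a solution in 75% PEG300:25% D5W, or orally as a suspension in 0.5% methylcellulose, 0.5% Tween80 and 99% water.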

[4] = Cmax in rat at 10 mg/kg, po administered via gavage by LC-MS/MS analysis; type: ADME, organism-based; design: dose 10 mg/kg, route oral; conditions: in vivo; method in brief: as §1
[5] = AUC in rat at 10 mg/kg, po administered via gavage by LC-MS/MS analysis; type: ADME, organism-based; conditions: in vivo; method in brief: as §1
[6] = Extraction ratio in rat liver microsomes; type: ADME, microsome; conditions: read-out: ERH
[7] = molecular target: T1, Bile acid receptor (Homo sapiens, UniProt Q96RI1); assay: Agonist activity at human FXR expressed in HEK293T cells assessed as BSEP promoter driven cellular transcriptional activity after 24 hrs by luciferase reporter gene assay; type: cell-based, HEK-293T
T1 sequence (Q96RI1 whole entry): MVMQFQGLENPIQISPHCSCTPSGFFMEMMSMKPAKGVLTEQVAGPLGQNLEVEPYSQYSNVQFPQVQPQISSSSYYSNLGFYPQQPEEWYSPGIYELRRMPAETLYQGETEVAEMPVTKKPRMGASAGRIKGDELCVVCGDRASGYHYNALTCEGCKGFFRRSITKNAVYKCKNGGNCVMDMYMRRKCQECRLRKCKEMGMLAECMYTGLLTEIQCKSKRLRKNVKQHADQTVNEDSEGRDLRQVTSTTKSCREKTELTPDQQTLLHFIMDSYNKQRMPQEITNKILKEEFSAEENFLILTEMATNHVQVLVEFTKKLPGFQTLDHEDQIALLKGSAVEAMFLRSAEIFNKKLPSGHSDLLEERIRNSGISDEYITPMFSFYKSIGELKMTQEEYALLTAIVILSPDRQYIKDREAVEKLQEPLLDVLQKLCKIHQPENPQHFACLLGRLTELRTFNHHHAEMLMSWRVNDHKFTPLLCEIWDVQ

[8] = molecular target: T1, Bile acid receptor; assay: Agonist activity at recombinant human GST-tagged FXR ligand binding domain (193 to 472 residues) expressed in baculovirus infected insect cells assessed as induction of interaction with biotin labelled SRC-1 after 1 hr by HTRF assay
[9] = Dissociation constant, pKa of compound; type: physicochemical
[10] = Terminal half life in rat at 3 mg/kg, iv by LC-MS/MS analysis; type: ADME, organism-based; conditions: in vivo, read-out: beta t1/2 (converted); method in brief: as §1
[11] = Volume of distribution at steady state in rat at 3 mg/kg, iv by LC-MS/MS analysis; type: ADME, organism-based; conditions: in vivo, read-out: Vdss; method in brief: as §1
[12] = Clearance in rat at 3 mg/kg, iv by LC-MS/MS analysis; type: ADME, organism-based; conditions: in vivo; method in brief: as §1
[13] = molecular target: T2, G-protein coupled bile acid receptor 1 (Mus musculus, UniProt Q80SS6); assay: Agonist activity at mouse TGR5
T2 sequence (Q80SS6 whole entry): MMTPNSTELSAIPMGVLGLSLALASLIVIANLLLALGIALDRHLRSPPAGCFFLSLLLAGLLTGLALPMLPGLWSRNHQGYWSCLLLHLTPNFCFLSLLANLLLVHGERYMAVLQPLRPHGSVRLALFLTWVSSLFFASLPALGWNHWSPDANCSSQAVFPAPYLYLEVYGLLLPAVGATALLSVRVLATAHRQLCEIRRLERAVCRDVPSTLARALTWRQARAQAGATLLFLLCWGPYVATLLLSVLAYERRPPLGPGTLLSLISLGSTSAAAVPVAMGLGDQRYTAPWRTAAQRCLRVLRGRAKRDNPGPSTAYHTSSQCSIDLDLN

[14] = molecular target: T3, G-protein coupled bile acid receptor 1 (Homo sapiens, UniProt Q8TDU6); assay: Agonist activity at human TGR5
T3 sequence (Q8TDU6 whole entry): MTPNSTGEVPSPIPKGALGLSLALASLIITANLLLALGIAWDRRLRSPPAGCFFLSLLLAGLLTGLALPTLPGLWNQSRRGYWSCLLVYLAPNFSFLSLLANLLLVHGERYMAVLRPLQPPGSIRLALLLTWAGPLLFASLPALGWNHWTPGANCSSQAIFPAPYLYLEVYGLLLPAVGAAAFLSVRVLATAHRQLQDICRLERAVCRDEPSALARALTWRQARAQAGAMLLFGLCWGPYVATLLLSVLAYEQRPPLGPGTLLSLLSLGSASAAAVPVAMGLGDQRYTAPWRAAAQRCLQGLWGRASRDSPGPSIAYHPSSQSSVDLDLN

[15] = molecular target: T3, G-protein coupled bile acid receptor 1; assay: Agonist activity at human TGR5 relative to control; conditions: read-out: Efficacy
[16] = tested on: Rattus norvegicus; assay: In vivo agonist activity at FXR in po dosed Sprague-Dawley rat assessed as induction of BSEP mRNA level in liver administered as single dose measured 7 hrs post dose by qPCR analysis
[17] = tested on: Rattus norvegicus; assay: In vivo agonist activity at FXR in po dosed Sprague-Dawley rat assessed as induction of BSEP mRNA level in liver administered as single dose after 7 hrs post dose by qPCR analysis; type: functional, organism-based
[18] = tested on: Rattus norvegicus; assay: In vivo agonist activity at FXR in po dosed Sprague-Dawley rat assessed as induction of SHP mRNA level in liver administered as single dose after 7 hrs post dose by qPCR analysis; type: functional, organism-based
[19] = tested on: Rattus norvegicus; assay: In vivo agonist activity at FXR in Sprague-Dawley rat assessed as induction of SHP mRNA level in liver at 1 mg/kg, po administered as single dose after 7 hrs post dose by qPCR analysis relative to control; type: functional
[20] = tested on: Rattus norvegicus; assay: In vivo agonist activity at FXR in Sprague-Dawley rat assessed as induction of SHP mRNA level in ileum at 0.3 mg/kg, po administered as single dose after 7 hrs post dose by qPCR analysis; type: functional, organism-based
[21] = tested on: Rattus norvegicus; assay: In vivo agonist activity at FXR in Sprague-Dawley rat assessed as induction of FGF15 mRNA level in ileum at 0.3 mg/kg, po administered as single dose after 7 hrs post dose by qPCR analysis; type: functional, organism-based
[22] = tested on: Rattus norvegicus; assay: In vivo agonist activity at FXR in po dosed Sprague-Dawley rat assessed as induction of SHP mRNA level in ileum administered as single dose measured 7 hrs post dose by qPCR analysis; type: functional, organism-based

Compound | hepatic extraction ratio [1] | solubility [2] [µM] | bioavailability [3] [%] | Cmax [4] [nM] | AUC [5] [µM·h] | hepatic extraction ratio [6] | EC50 [7] [nM] | EC50 [8] [nM] | pKa [9] | half-life [10] [h] | Vd [11] [L/kg] | clearance [12] [mL/min/kg] | also measured
O=C(O)c1cc(F)c2nc(N3C4CCC3CC(OCc3c(-c5ccccc5OC(F)F)noc3C3CC3)C4)sc2c1 (stereo not given) | 0.61 | 750 (≈ 439 µg/mL) | 14 | 2120 | 3.45 | 0.4 | 0.8 | 0.27 | 4 | 3.7 | 0.7 | 11 | 
Cc1cc(C(=O)O)cc2sc(N3C4CCC3CC(OCc3c(-c5ccccc5OC(F)(F)F)noc3C3CC3)C4)nc12 (stereo not given) | < 0.21 | < 10 | 3 | 86 | 0.832 | < 0.18 | 0.82 | 0.49 | 5.5 | 1 | 0.84 | 14 | 
CC[C@H]1[C@@H](O)[C@H]2[C@@H]3CC[C@H]([C@H](C)CCC(=O)NCCS(=O)(=O)O)C3(C)CC[C@@H]2[C@@]2(C)CC[C@@H](O)C[C@@H]12 (single isomer, unassigned) |  |  |  |  |  |  |  |  |  |  |  |  | EC50 [13]: 906 nM; EC50 [14]: 205 nM; Emax [15]: 102%
O=C(O)c1ccc2nc(N3CCC(OCc4c(-c5ccccc5C(F)(F)F)noc4C4CC4)CC3)sc2c1 | 0.38 | 131 (≈ 71.2 µg/mL) |  |  |  | 0.5 | 70 | 66 |  |  |  |  | 
O=C(O)c1ccc2nc(N3CCC(OCc4c(-c5c(F)cccc5F)noc4C4CC4)CC3)sc2c1 | 0.27 | 169 (≈ 86.5 µg/mL) |  |  |  | 0.52 | 88 |  |  |  |  |  | 
O=C(O)c1cc(F)c2nc(N3C4CCC3CC(OCc3c(-c5ccccc5C(F)(F)F)noc3C3CC3)C4)sc2c1 (stereo not given) | 0.36 | 510 (≈ 300 µg/mL) | 14 | 2110 | 3.64 | 0.19 | 0.54 | 0.46 | 4 | 1.8 | 0.6 | 11 | Activity [16]: Dose-dependent effect; Activity [17]: Dose-dependent effect; Activity [18]: Dose-dependent effect; fold change (FC) [19]: 6; Activity [20]: Active; Activity [21]: Active; Activity [22]: Dose-dependent effect
O=C(O)c1ccc2nc(N3CC[C@@H](OCc4c(-c5c(Cl)cccc5Cl)noc4C4CC4)C3)sc2c1 |  |  |  |  |  |  | 9200 | 3060 |  |  |  |  | 
CC[C@H]1[C@@H](O)[C@H]2[C@@H]3CC[C@H]([C@H](C)CCC(=O)NCC(=O)O)C3(C)CC[C@@H]2[C@@]2(C)CC[C@@H](O)C[C@@H]12 (single isomer, unassigned) |  |  |  |  |  |  |  |  |  |  |  |  | EC50 [13]: 637 nM; EC50 [14]: 315 nM; Emax [15]: 101%
O=C(O)c1ccc2nc(N3C4CCC3CC(OCc3c(-c5ccccc5OC(F)(F)F)noc3C3CC3)C4)sc2c1 (stereo not given) | < 0.2 | 110 (≈ 64.4 µg/mL) | 11 | 173 | 1.92 | 0.51 | 0.69 | 0.54 | 5.1 | 1 | 1.1 | 17 | 
CC[C@H]1[C@@H](O)[C@@H]2[C@H](CC[C@]3(C)[C@@H]([C@H](C)CCC(=O)O)CC[C@@H]23)[C@@]2(C)CC[C@@H](O)C[C@@H]12 [OBETICHOLIC ACID] |  |  |  |  |  |  |  |  |  |  |  |  | EC50 [13]: 5740 nM
O=C(O)c1ccc2nc(N3CC(OCc4c(-c5ccccc5OC(F)(F)F)noc4C4CC4)C3)sc2c1 |  |  |  |  |  |  | 8400 | 1580 |  |  |  |  | 
COc1cc(C(=O)O)cc2sc(N3C4CCC3CC(OCc3c(-c5ccccc5OC(F)(F)F)noc3C3CC3)C4)nc12 (stereo not given) | 0.64 | 75 (≈ 46.2 µg/mL) | 9 | 1990 | 2.67 | 0.5 | 0.42 | 0.57 | 4.5 | 0.7 | 0.26 | 9 | 
O=C(O)c1ccc2nc(N3CCC(OCc4c(-c5ccccc5OC(F)(F)F)noc4C4CC4)CC3)sc2c1 |  | 70 (≈ 39.2 µg/mL) | 37 | 382 | 4.57 |  |  |  |  | 1 | 1.2 | 24 | 
O=C(O)c1ccc2nc(N3CCC(OCc4c(-c5c(Cl)cccc5Cl)noc4C4CC4)CC3)sc2c1 | 0.81 | 61 (≈ 33.2 µg/mL) | 6 | 44 | 0.39 | 0.58 | 9.5 | 8.3 |  | 0.34 | 0.55 | 50 | 
O=C(O)c1ccc2nc(N3CCCC(OCc4c(-c5ccccc5OC(F)(F)F)noc4C4CC4)CC3)sc2c1 (stereo not given) | 0.89 | 126 (≈ 72.3 µg/mL) |  |  |  | 0.75 | 6.6 | 4.2 |  |  |  |  | 
